{
  "source": "ChEMBL document CHEMBL3421610",
  "about": "“Antimalarial activity of 4-amidinoquinoline and 10-amidinobenzonaphthyridine derivatives” (J Med Chem, 2015)",
  "note": "The source made the active and inactive calls. The rule behind the calls is not given here.",
  "data": [
    {"test_system": "Plasmodium berghei", "experiment": "Antimalarial activity against erythrocytic stage of chloroquine resistant Plasmodium berghei ANKA infected in mouse assessed as cure rate at 160 mg/kg, po qd administered on day 3, 4 and 5 post infection measured 3 times per week for 30 days, starting from day 3 by Thompson test", "assay_type": "functional, organism-based", "parameters": "dose 160 mg/kg", "conditions": "not given", "method_in_brief": "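Male mice of 16-20 g inoculated intraperitoneally with 5 x 10^6 erythrocytes infected with CQ-resistant P. berghei ANKA. Drug given orally as a suspension once daily on days 3, 4 and 5 post-infection, five mice per dose. Blood films from day 3, three times weekly for 30 days. Cure means parasite-negative on day 30 or surviving 30 days. Mice losing >20% body weight sacrificed.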", "values": [
      {"smiles": "CCN(CC)CCCCN/C(C)=N\\c1ccnc2cc(Cl)ccc12", "Activity": "inactive"},
      {"smiles": "C/C(=N/c1ccnc2cc(Cl)ccc12)NCCCCN1CCCCC1", "Activity": "inactive"}
    ]},
    {"test_system": "Plasmodium falciparum", "experiment": "Potency index, ratio of chloroquine IC50 to compound IC50 for chloroquine-resistant Plasmodium falciparum W2", "assay_type": "functional", "conditions": "not given", "values": [
      {"smiles": "CN(C)CCCN/C(=N\\c1ccnc2cc(Cl)ccc12)c1ccccc1", "Ratio IC50": 50},
      {"smiles": "CCN(CC)CCCN/C(=N\\c1ccnc2cc(Cl)ccc12)c1ccccc1", "Ratio IC50": 50}
    ]},
    {"target": "hERG (KCNH2) (Homo sapiens, UniProt Q12809)", "sequence (Q12809 whole entry)": "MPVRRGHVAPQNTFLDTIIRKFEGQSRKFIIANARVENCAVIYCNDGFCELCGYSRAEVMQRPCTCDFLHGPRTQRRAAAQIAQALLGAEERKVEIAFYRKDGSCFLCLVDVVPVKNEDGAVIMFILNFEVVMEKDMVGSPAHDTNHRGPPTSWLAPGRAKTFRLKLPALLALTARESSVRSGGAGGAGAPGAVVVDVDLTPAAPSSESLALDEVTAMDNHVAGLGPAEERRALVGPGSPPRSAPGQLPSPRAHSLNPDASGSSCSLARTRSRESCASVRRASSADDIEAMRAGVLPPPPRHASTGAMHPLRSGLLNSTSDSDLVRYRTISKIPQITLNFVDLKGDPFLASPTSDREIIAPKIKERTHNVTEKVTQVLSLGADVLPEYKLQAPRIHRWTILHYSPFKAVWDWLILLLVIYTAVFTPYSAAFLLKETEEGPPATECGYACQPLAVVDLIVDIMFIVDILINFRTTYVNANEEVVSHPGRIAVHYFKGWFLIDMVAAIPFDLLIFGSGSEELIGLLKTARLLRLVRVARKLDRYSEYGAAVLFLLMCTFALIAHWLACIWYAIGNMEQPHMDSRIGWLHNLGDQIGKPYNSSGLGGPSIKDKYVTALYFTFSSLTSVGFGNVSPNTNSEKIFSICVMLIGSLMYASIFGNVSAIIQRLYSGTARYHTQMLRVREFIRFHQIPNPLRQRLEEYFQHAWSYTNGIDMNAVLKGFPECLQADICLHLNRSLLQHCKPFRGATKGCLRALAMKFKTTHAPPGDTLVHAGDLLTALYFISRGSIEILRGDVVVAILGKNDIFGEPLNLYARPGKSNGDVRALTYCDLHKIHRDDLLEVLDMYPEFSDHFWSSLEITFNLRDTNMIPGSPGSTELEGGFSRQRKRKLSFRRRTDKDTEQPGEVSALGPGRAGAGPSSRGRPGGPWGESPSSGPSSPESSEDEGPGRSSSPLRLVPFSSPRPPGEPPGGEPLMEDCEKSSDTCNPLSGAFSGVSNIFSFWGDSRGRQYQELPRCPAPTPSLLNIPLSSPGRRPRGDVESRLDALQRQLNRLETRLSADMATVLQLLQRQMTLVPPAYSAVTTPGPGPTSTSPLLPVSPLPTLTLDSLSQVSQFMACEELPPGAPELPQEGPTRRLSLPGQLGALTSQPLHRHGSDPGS", "experiment": "Inhibition of human ERG expressed in CHL cells assessed as tail current at 10 uM after 7 mins by patch clamp assay relative to control", "assay_type": "cell-based", "conditions": "CHL cells expressing human ERG", "units": {"inhibition at 7 min, 10 µM": "%"}, "values": [
      {"smiles": "CN(C)CCCN/C(=N\\c1ccnc2cc(Cl)ccc12)c1ccccc1", "inhibition at 7 min, 10 µM": 90.6},
      {"smiles": "CCN(CC)CCCN/C(=N\\c1ccnc2cc(Cl)ccc12)c1ccccc1", "inhibition at 7 min, 10 µM": 100}
    ]},
    {"test_system": "not listed separately", "experiment": "Half life in human liver microsomes at 1 uM by LC/MS analysis", "assay_type": "ADME", "conditions": "not given", "method_in_brief": "(§1)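 Compound at 1 µM final, diluted from […], with 0.5 mg/mL pooled human or mouse liver microsomes, NADP, MgCl2 and 0.1 M PBS pH 7.4. Reaction started with 1 U/mL G6PD and shaken at 37 °C. Aliquots quenched in cold acetonitrile at 0, 10, 20, 30 and 60 min and quantified by LC/MS. Half-life from log plot of total ion chromatogram area remaining.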", "units": {"half-life at 1 µM": "min"}, "values": [
      {"smiles": "CN(C)CCCN/C(=N\\c1ccnc2cc(Cl)ccc12)c1ccccc1", "half-life at 1 µM": "> 60"},
      {"smiles": "CCN(CC)CCCN/C(=N\\c1ccnc2cc(Cl)ccc12)c1ccccc1", "half-life at 1 µM": 21},
      {"smiles": "CCN(CC)CCCCN/C(C)=N\\c1ccnc2cc(Cl)ccc12", "half-life at 1 µM": "> 60"},
      {"smiles": "C/C(=N/c1ccnc2cc(Cl)ccc12)NCCCCN1CCCCC1", "half-life at 1 µM": "> 60"}
    ]},
    {"test_system": "Plasmodium falciparum", "experiment": "Antimalarial activity against chloroquine-resistant Plasmodium falciparum W2 assessed as growth inhibition after 18 hrs by [3H]-hypoxanthine uptake assay", "assay_type": "functional, organism-based", "conditions": "not given", "method_in_brief": "(§2)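 P. falciparum clones D6, W2 and TM91C235; modified semiautomated microdilution. Compounds in DMSO, diluted in RPMI 1640 with 10% human plasma, tested over (1.56-100) x 10^-9 M; final DMSO 0.25-0.5%. Inoculum 0.5% parasitemia, 1% hematocrit. 24 h incubation, then [3H]-hypoxanthine added, further 18 h. Harvested and read by scintillation counting; IC50 by nonlinear regression.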", "units": {"IC50": "nM"}, "values": [
      {"smiles": "CN(C)CCCN/C(=N\\c1ccnc2cc(Cl)ccc12)c1ccccc1", "IC50": 9.2},
      {"smiles": "CCN(CC)CCCN/C(=N\\c1ccnc2cc(Cl)ccc12)c1ccccc1", "IC50": 7.2},
      {"smiles": "CCN(CC)CCCCN/C(C)=N\\c1ccnc2cc(Cl)ccc12", "IC50": 98.3},
      {"smiles": "C/C(=N/c1ccnc2cc(Cl)ccc12)NCCCCN1CCCCC1", "IC50": 126}
    ]},
    {"test_system": "Mus musculus", "experiment": "Toxicity in mouse infected with erythrocytic stage of chloroquine resistant Plasmodium berghei ANKA up to 160 mg/kg, po qd administered on day 3, 4 and 5 post infection measured over 30 days", "assay_type": "organism-based, Erythrocyte", "parameters": "dose 160 mg/kg, route oral", "conditions": "in vivo, 720 h", "method_in_brief": "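Male mice of 16-20 g infected intraperitoneally with CQ-resistant P. berghei ANKA (5 x 10^6 infected erythrocytes). Oral dosing once daily on days 3-5, five mice per group. Animals followed for 30 days by blood films; mice losing >20% body weight sacrificed.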", "values": [
      {"smiles": "CCN(CC)CCCCN/C(C)=N\\c1ccnc2cc(Cl)ccc12", "Activity": "Non-toxic"},
      {"smiles": "C/C(=N/c1ccnc2cc(Cl)ccc12)NCCCCN1CCCCC1", "Activity": "Non-toxic"}
    ]},
    {"test_system": "Plasmodium falciparum", "experiment": "Antimalarial activity against chloroquine-sensitive Plasmodium falciparum D6 assessed as growth inhibition after 18 hrs by [3H]-hypoxanthine uptake assay", "assay_type": "functional, organism-based", "conditions": "not given", "method_in_brief": "as §2", "units": {"IC50": "nM"}, "values": [
      {"smiles": "CN(C)CCCN/C(=N\\c1ccnc2cc(Cl)ccc12)c1ccccc1", "IC50": 2.1},
      {"smiles": "CCN(CC)CCCN/C(=N\\c1ccnc2cc(Cl)ccc12)c1ccccc1", "IC50": 1.8},
      {"smiles": "CCN(CC)CCCCN/C(C)=N\\c1ccnc2cc(Cl)ccc12", "IC50": 24.9},
      {"smiles": "C/C(=N/c1ccnc2cc(Cl)ccc12)NCCCCN1CCCCC1", "IC50": 62}
    ]},
    {"test_system": "HepG2", "experiment": "Cytotoxicity against human HepG2 cells after 48 hrs by MTT assay", "assay_type": "cell-based", "conditions": "HepG2, 48 h", "method_in_brief": "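HepG2 cells in supplemented MEM, plated at 9570 cells/well in 384-well format and incubated overnight at 37 °C, 5% CO2. Twelve duplicate 1.6-fold dilutions, 57–10,000 ng/ml, incubated 48 h. MTT added for 1 h at room temperature in the dark, formazan dissolved in acidified isopropanol, absorbance read. IC50 by sigmoidal variable-slope nonlinear regression; tryptanthrin control.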", "units": {"IC50": "µg/mL"}, "values": [
      {"smiles": "CN(C)CCCN/C(=N\\c1ccnc2cc(Cl)ccc12)c1ccccc1", "IC50": 5.13},
      {"smiles": "CCN(CC)CCCN/C(=N\\c1ccnc2cc(Cl)ccc12)c1ccccc1", "IC50": 5.08},
      {"smiles": "CCN(CC)CCCCN/C(C)=N\\c1ccnc2cc(Cl)ccc12", "IC50": 2.68},
      {"smiles": "C/C(=N/c1ccnc2cc(Cl)ccc12)NCCCCN1CCCCC1", "IC50": 9.81}
    ]},
    {"test_system": "Plasmodium berghei", "experiment": "Antimalarial activity against erythrocytic stage of chloroquine resistant Plasmodium berghei ANKA infected in mouse assessed as parasite clearance at 160 mg/kg, po qd administered on day 3, 4 and 5 post infection measured on day 2 to 7 post last dose", "assay_type": "functional, organism-based", "parameters": "dose 160 mg/kg", "conditions": "not given", "method_in_brief": "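Male mice of 16-20 g inoculated intraperitoneally with 5 x 10^6 erythrocytes infected with CQ-resistant P. berghei ANKA. Drug given orally as a suspension once daily on days 3, 4 and 5 post-infection, five mice per dose. Parasitemia followed by blood films from day 3, three times weekly for 30 days; infected untreated mice served as negative controls.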", "values": [
      {"smiles": "CCN(CC)CCCCN/C(C)=N\\c1ccnc2cc(Cl)ccc12", "Activity": "Active"},
      {"smiles": "C/C(=N/c1ccnc2cc(Cl)ccc12)NCCCCN1CCCCC1", "Activity": "Active"}
    ]},
    {"test_system": "Salmonella typhi", "experiment": "Mutagenicity in Salmonella typhi by Ames test", "assay_type": "toxicity, organism-based", "conditions": "salmonella enterica subsp. enterica […]", "values": [
      {"smiles": "CN(C)CCCN/C(=N\\c1ccnc2cc(Cl)ccc12)c1ccccc1", "Activity": "Non-toxic"}
    ]},
    {"test_system": "Plasmodium falciparum", "experiment": "Antimalarial activity against chloroquine-resistant Plasmodium falciparum C235 assessed as growth inhibition after 18 hrs by [3H]-hypoxanthine uptake assay", "assay_type": "functional, organism-based", "conditions": "not given", "method_in_brief": "as §2", "units": {"IC50": "nM"}, "values": [
      {"smiles": "CN(C)CCCN/C(=N\\c1ccnc2cc(Cl)ccc12)c1ccccc1", "IC50": 3.4},
      {"smiles": "CCN(CC)CCCN/C(=N\\c1ccnc2cc(Cl)ccc12)c1ccccc1", "IC50": 3.3},
      {"smiles": "CCN(CC)CCCCN/C(C)=N\\c1ccnc2cc(Cl)ccc12", "IC50": 26},
      {"smiles": "C/C(=N/c1ccnc2cc(Cl)ccc12)NCCCCN1CCCCC1", "IC50": 64}
    ]},
    {"test_system": "not listed separately", "experiment": "Half life in mouse liver microsomes at 1 uM by LC/MS analysis", "assay_type": "ADME", "conditions": "not given", "method_in_brief": "as §1", "units": {"half-life at 1 µM": "min"}, "values": [
      {"smiles": "CN(C)CCCN/C(=N\\c1ccnc2cc(Cl)ccc12)c1ccccc1", "half-life at 1 µM": 52},
      {"smiles": "CCN(CC)CCCN/C(=N\\c1ccnc2cc(Cl)ccc12)c1ccccc1", "half-life at 1 µM": 16},
      {"smiles": "CCN(CC)CCCCN/C(C)=N\\c1ccnc2cc(Cl)ccc12", "half-life at 1 µM": "> 60"},
      {"smiles": "C/C(=N/c1ccnc2cc(Cl)ccc12)NCCCCN1CCCCC1", "half-life at 1 µM": "> 60"}
    ]}
  ]
}
